HIF activator – HIF pathway transcriptional activation. activation, % at 7.5 µM (by protocol). actives 0.32% (n = 300,000). U2OS HRE-luciferase reporter, luminescence; normalized: DMSO 0%, desferrioxamine 100%;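 active = mean activation of at least 10% of the iron chelator positive control signal, with at least half of replicates also reaching 10%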
DNA FID counter – fluorescent intercalator displacement, NS3 helicase counter-screen; actives 0.17% (n = 290,000); inhibition, % at 7.9 µM; DNA fluorescent intercalator displacement, fluorescence; in the data active = inhibition above about 37%;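 note: 0% = vehicle and 100% = reference compound; higher means more ethidium bromide displaced from hairpin DNA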
NS3 helicase inh – HCV NS3 helicase inhibition | actives 0.56% (n = 290,000) | inhibition, % at 10.9 µM | AID 1800 | NS3 helicase DNA unwinding, Cy5 molecular beacon fluorescence;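 active = inhibition above the mean of all tested compounds plus 3 SD, set per campaign, cut at about 35% in these data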;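 note: 0% = DMSO wells and 100% = thioflavine S control wells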
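System: NS3 helicase fragment of HCV / Schedule: 1 h at 25 °C / Control set: DMSO alone as 0% and 110 µM thioflavine S as 100% / Reagent: Cy5/quencher beacon DNA duplex and ATP to start / Technique: Cy5 fluorescence / Replication: singlicate / Evaluation: % inhibition of end-to-start signal ratio versus controls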
PP1 counter – blocks human PP1-alpha phosphatase, a PP5 counter-screen; P62136; purified PP1alpha, OMFP fluorescence; inhibition, % at 6.7 µM; actives 0.9% (n = 320,000);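 active = inhibition above the mean inhibition of all tested compounds plus 3 SD, computed separately for each screening campaign, cut at about 15% in these data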
Target sequence (P62136 whole entry, looked up): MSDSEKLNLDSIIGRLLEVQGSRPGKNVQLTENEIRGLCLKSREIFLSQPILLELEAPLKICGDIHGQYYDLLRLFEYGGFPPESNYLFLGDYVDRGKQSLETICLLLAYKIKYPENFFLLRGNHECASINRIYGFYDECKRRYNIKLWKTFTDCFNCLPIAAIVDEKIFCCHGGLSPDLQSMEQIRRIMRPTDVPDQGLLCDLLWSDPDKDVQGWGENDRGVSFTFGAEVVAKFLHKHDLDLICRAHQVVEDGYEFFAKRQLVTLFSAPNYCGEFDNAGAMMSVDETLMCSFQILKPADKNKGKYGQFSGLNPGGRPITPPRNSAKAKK
PP5 inh – inhibitors of human protein phosphatase 5 (PP5); P53041; purified PP5c, OMFP substrate fluorescence; inhibition, % at 6.7 µM; actives 0.18% (n = 320,000);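 active = inhibition above the campaign's mean inhibition across all tested compounds plus 3 SD, cut at about 9.5% in these data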;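 note: 0% = DMSO only and 100% = 100 µM cantharidin control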
* = called active by the depositor; · = not tested or not shown. Rows were chosen to be rich in hits. Some 1.9% of all compounds tested hit in one or more screens of this group.

SMILES	HIF activator	DNA FID counter	NS3 helicase inh	PP1 counter	PP5 inh
Cc1ccc(NC(=O)CCC(=O)N/N=C/c2ccc(O)cc2O)cc1	135*	-1	-6	-3	1
COc1cccc(-c2nnc3sc(-c4ccccc4)nn23)c1	2	-4	1	2	2
COc1ccc(N/N=C(/N=Nc2nc(C)cc(=O)[nH]2)c2ccccc2)cc1	143*	-8	-4	2	6
COc1ccccc1OCC(=O)N/N=C/c1cccc2cccnc12	5	-28	-8	-2	0
O=S(=O)(c1ccc(F)cc1)N1CCN(c2nc(-c3cccnc3)nc3ccccc23)CC1	·	·	·	17*	2
O=C(Cc1ccc(NC2=NC3CS(=O)(=O)CC3S2)cc1)N1CCN(c2ccc(F)cc2)CC1 (stereo not given)	0	-18	4	-2	0
COc1cccc(/C=N/NC(=O)c2nc(-c3ccccc3)cc(-c3ccccc3)n2)c1O	11*	-7	2	6	3
CC1=NN(c2ccccc2)C(=O)/C1=C/N(C)C	0	-2	-1	-3	8
COc1cccc(/C=N/NC(=O)CSc2ccccc2C)c1OC	0	-21	1	0	1
O=C(Nc1nc2ccccc2s1)c1cc2c(s1)-c1ccccc1OC2	2	-2	-3	-18	3
Cc1ccc(C(=O)Nc2ccccc2C(=O)O)cc1S(=O)(=O)Nc1ccc(Br)cc1	0	·	·	16*	4
N=C1S/C(=C\c2cccc3ccccc23)C(=O)N1c1ccc(F)cc1	2	0	-4	17*	1
CN(C)CCCN(C(=O)c1ccc(C(=O)c2ccccc2)cc1)c1nc2cc3c(cc2s1)OCO3	0	44*	-39	5	3
COc1ccc2c(=O)c(-c3nc(C)cs3)coc2c1	-1	-4	-1	1	0
O=c1c2ccccc2nc(/C=C/c2cccnc2)n1CCc1ccccc1	0	-28	-11	16*	5
C#CCOCCOCCOCCNc1nc(N2CCOCC2)nc(N2CCN(C(=O)CCCCCCCCCCNC(=O)[C@@H]([C@H](C)CC)n3cc(CCCCCN)nn3)CC2)n1	·	·	·	11	0
CCn1c(SCC(=O)N2CCc3ccccc3C2)nc2c1c(=O)n(C)c(=O)n2C	0	-5	-8	-5	0
Cc1occc1C(=O)NNC(=O)COc1ccc(Br)cc1Br	0	-1	5	0	-1
CCc1cc2cc3c(cc2nc1SCC(=O)Nc1nccs1)OCO3	0	0	-5	-5	-1
O=C1CCCCC/C1=N/Nc1ccc(OCc2ccccc2)cc1	2	-10	7	2	0
CCN(CC)C(=O)Cn1c(=O)n(CCCC(=O)NCc2ccccc2)c(=O)c2sccc21	0	-1	2	-1	-3
COc1cccc(C2c3[nH]c4ccccc4c3C[C@H]3C(=O)N(c4ccccc4C(=O)NCCCN4CCOCC4)C(=O)N23)c1 (stereo not given in full)	0	45*	-94	1	5
COc1ccc(-c2cc3c(=O)n(CC(=O)NCCCN4CCC(N5CCCCC5)CC4)ncn3n2)cc1	1	40*	-22	4	0
CCN(CC(=O)Nc1ccc(Br)cc1)C(=O)Cc1cccc(F)c1	0	-16	4	-2	0
Cc1cc(NC(=S)N(Cc2ccc(Cl)cc2)Cc2ccc(C(=O)O)cc2)ccc1Cl	0	-23	11	16*	4
SMILES	HIF activator	DNA FID counter	NS3 helicase inh	PP1 counter	PP5 inh
CC(=O)Nc1ccc(S(=O)(=O)Nc2ccc(S(=O)(=O)Nc3nccs3)cc2)cc1	23*	-2	0	-6	-1
COc1ccccc1C1C(C(=O)c2cc3ccccc3o2)=C(O)C(=O)N1c1cc(C)on1 (stereo not given)	0	-37	32	20*	-2
Cc1ccc(NC(=S)N(Cc2cccs2)Cc2cc3cccc(C)c3[nH]c2=O)cc1	889*	0	0	0	0
CN(C)C(=S)Nc1cccc(-c2n[nH]c(=S)o2)c1	1	0	1	-2	-2
Oc1cccc(/C=N/c2c(-c3ccco3)nc3ccccn23)c1	18*	4	1	3	0
COc1ccc(Nc2cc(C)nc(N3CCN(C(=O)c4ccc5c(c4)OCO5)CC3)n2)cc1	1	·	·	-3	-2
O=C1CCCC2=C1C(Cc1ccccc1)C1=C(CCCC1=O)O2	351*	-13	0	0	-1
O=C(CNC(=O)C(c1ccccc1)c1ccccc1)N/N=C/c1ccc(O)cc1O	11*	-11	7	1	0
Cc1ccccc1C(=O)Nc1nnc(CC(=O)N/N=C/c2cn(Cc3ccccc3)c3ccccc23)s1	-1	-6	-8	15*	0
Cc1ccc(-n2nc3ccc(N)cc3n2)cc1	-15	4	25	-3	1
Cc1cc(C)c2nc(NNC(=O)c3ccc(S(=O)(=O)N4CCCCC4)cc3)sc2c1	1	-15	1	16*	0
C=CCn1c(COc2ccccc2-c2ccccc2)nnc1SCC(=O)NC(=O)NCc1ccco1	0	-32	-4	16*	5
N#Cc1ccccc1S(=O)(=O)N1CCN(c2cnccn2)CC1	68*	-4	1	-3	2
CCCCC(=O)Nc1ccc(C(=O)NN2C(=O)c3ccccc3C2=O)cc1	0	1	4	-3	0
O=C(NCCC1=CCCCC1)c1c(O)nc2ccccn2c1=O	1	-32	8	15*	2
Cc1ccc(NC(=O)C2CCN(c3ncnc4c3nc3n4CCCCC3)CC2)nc1	0	-40	5	-3	3
CCOC(=O)c1cc(-c2ccc(N3CCOCC3)cc2)nn1-c1ccccc1	0	-29	-4	9	-2
C#CCOCCOCCOCCNc1nc(N2CCN(C(=O)[C@H](Cc3ccc(O)cc3)n3cc([C@@H](N)C(C)CC)nn3)CC2)nc(N2CCN(C(=O)[C@H](CCCCN)n3cc([C@@H](N)CO)nn3)CC2)n1 (stereo not given in full)	0	44*	-72	0	3
Cc1cccc(C)c1-n1c(C)nn(CC#N)c1=O	-1	-1	5	-1	1
N#CC1=C(N)Oc2cc(N)ccc2C1c1ccsc1 (stereo not given)	-2	-13	12	-6	1
COc1ccc(-c2nn3c(-c4ccccc4)nnc3s2)cc1	1	-17	-4	2	4
CN(C)C(CNS(=O)(=O)c1ccc2ccccc2c1)c1ccccc1 (stereo not given)	-1	7	-10	1	1
COc1ccc(NC(=O)CN(C)C(=O)c2c(C)nn(Cc3ccc(C)cc3)c2Cl)cc1	·	·	·	0	2
Cc1ccccc1-n1nc2c(c1NC(=O)COc1ccc(Cl)cc1)CS(=O)C2 (stereo not given)	0	-22	-1	-1	1
COCCCN=C1NN=C(c2cc(C)n(Cc3ccccc3Cl)c2C)CS1	3	-10	-16	15*	2

Assay outcomes: PubChem, several laboratories
